The subject of one experiment is Salmonella typhimurium. Briefly: Antibacterial activity against Salmonella Typhimurium ATTC 23564 at 1 mg/ml after 24 hrs by well-diffusion method. The settings on record: Salmonella enterica, ATTC 23564, 24 h; read-out: DIZ. The class given is functional, Salmonella enterica subsp. enterica serovar Typhimurium. On the technique in general: A growth-free zone around the sample is the usual read-out of agar diffusion tests.
`Nc1ccc(-c2nnc(-c3ccc(-c4nnc(-c5ccc(N)cc5)o4)cc3)o2)cc1`: the zone of inhibition at 1000 µg/mL is 5 mm.
On to `O=[N+]([O-])c1ccc(-c2nn3c(-c4ccc(-c5nnc6sc(-c7ccc([N+](=O)[O-])cc7)nn56)cc4)nnc3s2)cc1`, for which the zone of inhibition at 1000 µg/mL was 5 mm.
In the case of `COc1ccc(/C=N/NC(=O)c2ccc(C(=O)N/N=C/c3ccc(OC)cc3)cc2)cc1`, the zone of inhibition at 1000 µg/mL amounted to 4 mm.
For `O=C(N/N=C/c1ccccc1Br)c1ccc(C(=O)N/N=C/c2ccccc2Br)cc1`, the zone of inhibition at 1000 µg/mL came to 6 mm.
Still for that read-out and setting: the same measure for `O=[N+]([O-])c1ccc(-c2nnc(-c3ccc(-c4nnc(-c5ccc([N+](=O)[O-])cc5)o4)cc3)o2)cc1`: 8 mm.
In the case of `O=C(NN1C(=O)CSC1c1ccccc1Cl)c1ccc(C(=O)NN2C(=O)CSC2c2ccccc2Cl)cc1` (stereo not given), the zone of inhibition at 1000 µg/mL came to 6 mm.
Still for that read-out and setting: to `O=C(O)c1cn(C2CC2)c2cc(N3CCNCC3)c(F)cc2c1=O` [CIPROFLOXACIN] belongs 23 mm; to `O=C(NN1C(=O)CSC1c1ccccc1Br)c1ccc(C(=O)NN2C(=O)CSC2c2ccccc2Br)cc1` (stereo not given), 6 mm.
`c1ccc(-c2nnc(-c3ccc(-c4nnc(-c5ccccc5)o4)cc3)o2)cc1`: the zone of inhibition at 1000 µg/mL is 7 mm.
In the case of `Cc1cc(NS(=O)(=O)c2ccc(N)cc2)no1` [SULFAMETHOXAZOLE], the zone of inhibition at 1000 µg/mL was determined as 11 mm.
Still for that read-out and setting: to `COc1ccc(-c2nnc(-c3ccc(-c4nnc(-c5ccc(OC)cc5)o4)cc3)o2)cc1` belongs 4 mm; to `Oc1ccc(-c2nnc(-c3ccc(-c4nnc(-c5ccc(O)cc5)o4)cc3)o2)cc1`, 4 mm; to `Nn1c(S)nnc1-c1ccc(-c2nnc(S)n2N)cc1`, 6 mm.
Regarding `Clc1ccccc1-c1nn2c(-c3ccc(-c4nnc5sc(-c6ccccc6Cl)nn45)cc3)nnc2s1`, the zone of inhibition at 1000 µg/mL amounted to 6 mm.
With `O=C(N/N=C/c1ccc(O)cc1)c1ccc(C(=O)N/N=C/c2ccc(O)cc2)cc1`, the zone of inhibition at 1000 µg/mL is 5 mm.
Turning to `O=C(N/N=C/c1ccccc1)c1ccc(C(=O)N/N=C/c2ccccc2)cc1`, the zone of inhibition at 1000 µg/mL is 4 mm.
Turning to `O=C(N/N=C/c1ccccc1Cl)c1ccc(C(=O)N/N=C/c2ccccc2Cl)cc1`, the zone of inhibition at 1000 µg/mL worked out at 7 mm.
With `Clc1ccc(-c2nnc(-c3ccc(-c4nnc(-c5ccc(Cl)cc5)o4)cc3)o2)cc1`, the zone of inhibition at 1000 µg/mL is 6 mm.
With `O=C(NN1C(=O)CSC1c1ccccc1)c1ccc(C(=O)NN2C(=O)CSC2c2ccccc2)cc1` (stereo not given), the zone of inhibition at 1000 µg/mL is 7 mm.

In another experiment the test system is Escherichia coli. Briefly: Antibacterial activity against Escherichia coli ATTC 25922 at 1 mg/ml after 24 hrs by well-diffusion method. The settings on record: ATTC 25922, 24 h, read-out: DIZ. The class given is functional. The procedure, abridged: (§1)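 Agar well diffusion. About 1 cm3 of a 24 h infusion-broth culture (10^6 cfu cm-3) was mixed in plates with 15 cm3 molten nutrient agar held at 45°C. Once the agar set, 6 mm wells were punched and filled with compound solution (1 mg ml-1 in DMSO). Plates were incubated 24 h at 37°C, and the inhibition-zone diameter was measured. Ciprofloxacin and sulphamethoxazole were the standards.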
For the compound `Nc1ccc(-c2nnc(-c3ccc(-c4nnc(-c5ccc(N)cc5)o4)cc3)o2)cc1`, the zone of inhibition at 1000 µg/mL came to 6 mm.
`O=[N+]([O-])c1ccc(-c2nn3c(-c4ccc(-c5nnc6sc(-c7ccc([N+](=O)[O-])cc7)nn56)cc4)nnc3s2)cc1`: the zone of inhibition at 1000 µg/mL was determined as 5 mm.
As to `COc1ccc(/C=N/NC(=O)c2ccc(C(=O)N/N=C/c3ccc(OC)cc3)cc2)cc1`, the zone of inhibition at 1000 µg/mL was 6 mm.
Turning to `O=C(N/N=C/c1ccccc1Br)c1ccc(C(=O)N/N=C/c2ccccc2Br)cc1`, the zone of inhibition at 1000 µg/mL worked out at 6 mm.
Regarding `O=[N+]([O-])c1ccc(-c2nnc(-c3ccc(-c4nnc(-c5ccc([N+](=O)[O-])cc5)o4)cc3)o2)cc1`, the zone of inhibition at 1000 µg/mL was found to be 9 mm.
Turning to `O=C(NN1C(=O)CSC1c1ccccc1Cl)c1ccc(C(=O)NN2C(=O)CSC2c2ccccc2Cl)cc1` (stereo not given), the zone of inhibition at 1000 µg/mL came to 7 mm.
Turning to `O=C(NN1C(=O)CSC1c1ccccc1Br)c1ccc(C(=O)NN2C(=O)CSC2c2ccccc2Br)cc1` (stereo not given), the zone of inhibition at 1000 µg/mL is 7 mm.
Take `c1ccc(-c2nnc(-c3ccc(-c4nnc(-c5ccccc5)o4)cc3)o2)cc1`: the zone of inhibition at 1000 µg/mL is 8 mm.
On the same count and under the same terms, the same measure for `Cc1cc(NS(=O)(=O)c2ccc(N)cc2)no1` [SULFAMETHOXAZOLE]: 12 mm.
On to `COc1ccc(-c2nnc(-c3ccc(-c4nnc(-c5ccc(OC)cc5)o4)cc3)o2)cc1`, for which the zone of inhibition at 1000 µg/mL was 7 mm.
With `Oc1ccc(-c2nnc(-c3ccc(-c4nnc(-c5ccc(O)cc5)o4)cc3)o2)cc1`, the zone of inhibition at 1000 µg/mL was 6 mm.
Still for that read-out and setting: the same measure for `Nn1c(S)nnc1-c1ccc(-c2nnc(S)n2N)cc1`: 7 mm.
Still for that read-out and setting: the same measure for `Clc1ccccc1-c1nn2c(-c3ccc(-c4nnc5sc(-c6ccccc6Cl)nn45)cc3)nnc2s1`: 6 mm; for `O=C(N/N=C/c1ccc(O)cc1)c1ccc(C(=O)N/N=C/c2ccc(O)cc2)cc1`: 5 mm.
On to `O=C(N/N=C/c1ccccc1)c1ccc(C(=O)N/N=C/c2ccccc2)cc1`, for which the zone of inhibition at 1000 µg/mL came out at 6 mm.
For the compound `O=C(N/N=C/c1ccccc1Cl)c1ccc(C(=O)N/N=C/c2ccccc2Cl)cc1`, the zone of inhibition at 1000 µg/mL was found to be 5 mm.
Take `Clc1ccc(-c2nnc(-c3ccc(-c4nnc(-c5ccc(Cl)cc5)o4)cc3)o2)cc1`: the zone of inhibition at 1000 µg/mL was determined as 8 mm.
As for `O=C(NN1C(=O)CSC1c1ccccc1)c1ccc(C(=O)NN2C(=O)CSC2c2ccccc2)cc1` (stereo not given), the zone of inhibition at 1000 µg/mL amounted to 8 mm.

A further experiment relates to Bacillus cereus. Briefly: Antibacterial activity against Bacillus cereus ATTC 10702 at 1 mg/ml after 24 hrs by well-diffusion method. The class given is functional. The settings on record: ATTC 10702, 24 h, read-out: DIZ. In short, it runs like this: as §1
Consider `Nc1ccc(-c2nnc(-c3ccc(-c4nnc(-c5ccc(N)cc5)o4)cc3)o2)cc1`, for which the zone of inhibition at 1000 µg/mL came to 6 mm.
For the compound `O=[N+]([O-])c1ccc(-c2nn3c(-c4ccc(-c5nnc6sc(-c7ccc([N+](=O)[O-])cc7)nn56)cc4)nnc3s2)cc1`, the zone of inhibition at 1000 µg/mL was found to be 5 mm.
Turning to `COc1ccc(/C=N/NC(=O)c2ccc(C(=O)N/N=C/c3ccc(OC)cc3)cc2)cc1`, the zone of inhibition at 1000 µg/mL worked out at 6 mm.
As for `O=C(N/N=C/c1ccccc1Br)c1ccc(C(=O)N/N=C/c2ccccc2Br)cc1`, the zone of inhibition at 1000 µg/mL is 5 mm.
Same read-out and setting: the same measure for `O=[N+]([O-])c1ccc(-c2nnc(-c3ccc(-c4nnc(-c5ccc([N+](=O)[O-])cc5)o4)cc3)o2)cc1`: 9 mm; for `O=C(NN1C(=O)CSC1c1ccccc1Cl)c1ccc(C(=O)NN2C(=O)CSC2c2ccccc2Cl)cc1` (stereo not given): 6 mm; for `O=C(O)c1cn(C2CC2)c2cc(N3CCNCC3)c(F)cc2c1=O` [CIPROFLOXACIN]: 18 mm.
For the compound `O=C(NN1C(=O)CSC1c1ccccc1Br)c1ccc(C(=O)NN2C(=O)CSC2c2ccccc2Br)cc1` (stereo not given), the zone of inhibition at 1000 µg/mL was 7 mm.
As for `c1ccc(-c2nnc(-c3ccc(-c4nnc(-c5ccccc5)o4)cc3)o2)cc1`, the zone of inhibition at 1000 µg/mL came to 8 mm.
As to `Cc1cc(NS(=O)(=O)c2ccc(N)cc2)no1` [SULFAMETHOXAZOLE], the zone of inhibition at 1000 µg/mL amounted to 10 mm.
`COc1ccc(-c2nnc(-c3ccc(-c4nnc(-c5ccc(OC)cc5)o4)cc3)o2)cc1`: the zone of inhibition at 1000 µg/mL turned out to be 6 mm.
On the same count and under the same terms, to `Oc1ccc(-c2nnc(-c3ccc(-c4nnc(-c5ccc(O)cc5)o4)cc3)o2)cc1` belongs 5 mm.
For the compound `Nn1c(S)nnc1-c1ccc(-c2nnc(S)n2N)cc1`, the zone of inhibition at 1000 µg/mL turned out to be 5 mm.
On the same count and under the same terms, the same measure for `Clc1ccccc1-c1nn2c(-c3ccc(-c4nnc5sc(-c6ccccc6Cl)nn45)cc3)nnc2s1`: 7 mm; for `O=C(N/N=C/c1ccc(O)cc1)c1ccc(C(=O)N/N=C/c2ccc(O)cc2)cc1`: 6 mm.
Same read-out and setting: the same measure for `O=C(N/N=C/c1ccccc1)c1ccc(C(=O)N/N=C/c2ccccc2)cc1`: 4 mm; for `O=C(N/N=C/c1ccccc1Cl)c1ccc(C(=O)N/N=C/c2ccccc2Cl)cc1`: 8 mm.
On to `Clc1ccc(-c2nnc(-c3ccc(-c4nnc(-c5ccc(Cl)cc5)o4)cc3)o2)cc1`, for which the zone of inhibition at 1000 µg/mL worked out at 8 mm.
Regarding `O=C(NN1C(=O)CSC1c1ccccc1)c1ccc(C(=O)NN2C(=O)CSC2c2ccccc2)cc1` (stereo not given), the zone of inhibition at 1000 µg/mL stood at 8 mm.

The test system of the next experiment is Klebsiella pneumoniae. The experiment is described as follows: Antibacterial activity against Klebsiella pneumoniae ATCC 10031 at 1 mg/ml after 24 hrs by well-diffusion method. The class given is functional. The note with it: ATCC 10031, 24 h, read-out: DIZ.
Regarding `Nc1ccc(-c2nnc(-c3ccc(-c4nnc(-c5ccc(N)cc5)o4)cc3)o2)cc1`, the zone of inhibition at 1000 µg/mL came out at 5 mm.
Turning to `O=[N+]([O-])c1ccc(-c2nn3c(-c4ccc(-c5nnc6sc(-c7ccc([N+](=O)[O-])cc7)nn56)cc4)nnc3s2)cc1`, the zone of inhibition at 1000 µg/mL was 5 mm.
Take `COc1ccc(/C=N/NC(=O)c2ccc(C(=O)N/N=C/c3ccc(OC)cc3)cc2)cc1`: the zone of inhibition at 1000 µg/mL was 6 mm.
As to `O=C(N/N=C/c1ccccc1Br)c1ccc(C(=O)N/N=C/c2ccccc2Br)cc1`, the zone of inhibition at 1000 µg/mL turned out to be 5 mm.
As for `O=[N+]([O-])c1ccc(-c2nnc(-c3ccc(-c4nnc(-c5ccc([N+](=O)[O-])cc5)o4)cc3)o2)cc1`, the zone of inhibition at 1000 µg/mL worked out at 8 mm.
As for `O=C(NN1C(=O)CSC1c1ccccc1Cl)c1ccc(C(=O)NN2C(=O)CSC2c2ccccc2Cl)cc1` (stereo not given), the zone of inhibition at 1000 µg/mL came to 6 mm.
With `O=C(O)c1cn(C2CC2)c2cc(N3CCNCC3)c(F)cc2c1=O` [CIPROFLOXACIN], the zone of inhibition at 1000 µg/mL came out at 21 mm.
For `O=C(NN1C(=O)CSC1c1ccccc1Br)c1ccc(C(=O)NN2C(=O)CSC2c2ccccc2Br)cc1` (stereo not given), the zone of inhibition at 1000 µg/mL is 7 mm.
Still for that read-out and setting: the same measure for `c1ccc(-c2nnc(-c3ccc(-c4nnc(-c5ccccc5)o4)cc3)o2)cc1`: 7 mm; for `Cc1cc(NS(=O)(=O)c2ccc(N)cc2)no1` [SULFAMETHOXAZOLE]: 10 mm; for `COc1ccc(-c2nnc(-c3ccc(-c4nnc(-c5ccc(OC)cc5)o4)cc3)o2)cc1`: 5 mm.
As to `Oc1ccc(-c2nnc(-c3ccc(-c4nnc(-c5ccc(O)cc5)o4)cc3)o2)cc1`, the zone of inhibition at 1000 µg/mL stood at 6 mm.
The same measure, in the same setting: the same measure for `Nn1c(S)nnc1-c1ccc(-c2nnc(S)n2N)cc1`: 6 mm; for `Clc1ccccc1-c1nn2c(-c3ccc(-c4nnc5sc(-c6ccccc6Cl)nn45)cc3)nnc2s1`: 6 mm.
`O=C(N/N=C/c1ccc(O)cc1)c1ccc(C(=O)N/N=C/c2ccc(O)cc2)cc1`: the zone of inhibition at 1000 µg/mL was determined as 5 mm.
With `O=C(N/N=C/c1ccccc1)c1ccc(C(=O)N/N=C/c2ccccc2)cc1`, the zone of inhibition at 1000 µg/mL was determined as 5 mm.
On to `O=C(N/N=C/c1ccccc1Cl)c1ccc(C(=O)N/N=C/c2ccccc2Cl)cc1`, for which the zone of inhibition at 1000 µg/mL was determined as 6 mm.
On the same count and under the same terms, to `Clc1ccc(-c2nnc(-c3ccc(-c4nnc(-c5ccc(Cl)cc5)o4)cc3)o2)cc1` belongs 4 mm; to `O=C(NN1C(=O)CSC1c1ccccc1)c1ccc(C(=O)NN2C(=O)CSC2c2ccccc2)cc1` (stereo not given), 6 mm.

The values above are taken from ChEMBL document CHEMBL1154788, “Synthesis and antibacterial activity of some novel bis-1,2,4-triazolo[3,4-b]-1,3,4-thiadiazoles and bis-4-thiazolidinone derivatives from terephthalic dihydrazide” (2009).
